Laboratory results as given in ChEMBL document CHEMBL1149761, “New triazole and triazolothiadiazine derivatives as possible antimicrobial agents” (2008).
Converted amounts (≈) assume the structure as drawn.

Experiments:
Salmonella typhimurium = test: Antibacterial activity against Salmonella Typhimurium NRRL B-4420 by microdilution broth susceptibility assay; type: functional, Salmonella enterica subsp. enterica serovar Typhimurium; conditions: Salmonella enterica
Escherichia coli = test: Antibacterial activity against Escherichia coli NRRL B-3704 by microdilution broth susceptibility assay; type: functional
Proteus vulgaris = test: Antibacterial activity against Proteus vulgaris NRRL B-123 by microdilution broth susceptibility assay; type: functional
Micrococcus luteus = test: Antibacterial activity against Micrococcus luteus NRLL B-4375 by microdilution broth susceptibility assay; type: functional
Bacillus cereus = test: Antibacterial activity against Bacillus cereus NRRL B-3711 by microdilution broth susceptibility assay; type: functional
Staphylococcus aureus = test: Antibacterial activity against Staphylococcus aureus NRRL B-767 by microdilution broth susceptibility assay; type: functional
Nakaseomyces glabratus = test: Antifungal activity against Candida glabrata isolate by broth dilution antifungal susceptibility test; type: functional
Method in brief: (§1)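 Clinical Candida isolates obtained from Osmangazi University, Faculty of Medicine. Tested by the microbroth dilution method alongside bacterial strains.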

Candida albicans = test: Antifungal activity against Candida albicans isolate by broth dilution antifungal susceptibility test; type: functional; method in brief: as §1

MIC (Salmonella typhimurium) [mg/L]	MIC (Escherichia coli) [mg/L]	MIC (Proteus vulgaris) [mg/L]	MIC (Micrococcus luteus) [mg/L]	MIC (Bacillus cereus) [mg/L]	MIC (Staphylococcus aureus) [mg/L]	MIC (Nakaseomyces glabratus) [mg/L]	MIC (Candida albicans) [mg/L]	Compound
62.5 (≈ 181 µM)	250 (≈ 724 µM)	62.5 (≈ 181 µM)	62.5 (≈ 181 µM)	125 (≈ 362 µM)	62.5 (≈ 181 µM)	125 (≈ 362 µM)	125 (≈ 362 µM)	c1ccc(C2=Nn3c(Cc4c[nH]c5ccccc45)nnc3SC2)cc1
62.5 (≈ 174 µM)	125 (≈ 348 µM)	125 (≈ 348 µM)	62.5 (≈ 174 µM)	250 (≈ 695 µM)	125 (≈ 348 µM)	62.5 (≈ 174 µM)	250 (≈ 695 µM)	Cc1ccc(C2=Nn3c(Cc4c[nH]c5ccccc45)nnc3SC2)cc1
125 (≈ 330 µM)	125 (≈ 330 µM)	125 (≈ 330 µM)	125 (≈ 330 µM)	250 (≈ 661 µM)	250 (≈ 661 µM)	125 (≈ 330 µM)	125 (≈ 330 µM)	O=[N+]([O-])c1ccc(/C=N/n2c(Cc3c[nH]c4ccccc34)n[nH]c2=S)cc1
125 (≈ 329 µM)	125 (≈ 329 µM)	250 (≈ 658 µM)	62.5 (≈ 165 µM)	125 (≈ 329 µM)	125 (≈ 329 µM)	250 (≈ 658 µM)	125 (≈ 329 µM)	Clc1ccc(C2=Nn3c(Cc4c[nH]c5ccccc45)nnc3SC2)cc1
12.5 (≈ 32.2 µM)	125 (≈ 322 µM)	125 (≈ 322 µM)	62.5 (≈ 161 µM)	125 (≈ 322 µM)	250 (≈ 644 µM)	250 (≈ 644 µM)	125 (≈ 322 µM)	CN(C)c1ccc(C2=Nn3c(Cc4c[nH]c5ccccc45)nnc3SC2)cc1
250 (≈ 640 µM)	125 (≈ 320 µM)	125 (≈ 320 µM)	125 (≈ 320 µM)	250 (≈ 640 µM)	125 (≈ 320 µM)	125 (≈ 320 µM)	125 (≈ 320 µM)	O=[N+]([O-])c1ccc(C2=Nn3c(Cc4c[nH]c5ccccc45)nnc3SC2)cc1

The remaining lines, values behind:

Compound	MIC (Salmonella typhimurium) [mg/L]	MIC (Escherichia coli) [mg/L]	MIC (Proteus vulgaris) [mg/L]	MIC (Micrococcus luteus) [mg/L]	MIC (Bacillus cereus) [mg/L]	MIC (Staphylococcus aureus) [mg/L]	MIC (Nakaseomyces glabratus) [mg/L]	MIC (Candida albicans) [mg/L]
O=C(N[C@H](CO)[C@H](O)c1ccc([N+](=O)[O-])cc1)C(Cl)Cl [CHLORAMPHENICOL]	0.97 (≈ 3 µM)	62.5 (≈ 193 µM)	0.97 (≈ 3 µM)	1.95 (≈ 6.03 µM)	125 (≈ 387 µM)	62.5 (≈ 193 µM)	–	–
S=c1[nH]nc(Cc2c[nH]c3ccccc23)n1/N=C/c1ccccc1	62.5 (≈ 187 µM)	125 (≈ 375 µM)	62.5 (≈ 187 µM)	250 (≈ 750 µM)	250 (≈ 750 µM)	125 (≈ 375 µM)	125 (≈ 375 µM)	125 (≈ 375 µM)
Cc1ccc(/C=N/n2c(Cc3c[nH]c4ccccc34)n[nH]c2=S)cc1	125 (≈ 360 µM)	250 (≈ 720 µM)	62.5 (≈ 180 µM)	62.5 (≈ 180 µM)	125 (≈ 360 µM)	125 (≈ 360 µM)	125 (≈ 360 µM)	250 (≈ 720 µM)
CN(C)c1ccc(/C=N/n2c(Cc3c[nH]c4ccccc34)n[nH]c2=S)cc1	62.5 (≈ 166 µM)	125 (≈ 332 µM)	125 (≈ 332 µM)	125 (≈ 332 µM)	125 (≈ 332 µM)	250 (≈ 664 µM)	250 (≈ 664 µM)	250 (≈ 664 µM)
S=c1[nH]nc(Cc2c[nH]c3ccccc23)n1/N=C/c1ccc(Cl)cc1	62.5 (≈ 170 µM)	125 (≈ 340 µM)	125 (≈ 340 µM)	62.5 (≈ 170 µM)	250 (≈ 680 µM)	125 (≈ 340 µM)	250 (≈ 680 µM)	125 (≈ 340 µM)
CC(=O)N1CCN(c2ccc(OCC3COC(Cn4ccnc4)(c4ccc(Cl)cc4Cl)O3)cc2)CC1 (stereo not drawn) [KETOCONAZOLE]	–	–	–	–	–	–	62.5 (≈ 118 µM)	62.5 (≈ 118 µM)
